According to ChEMBL document CHEMBL3124900, “Discovery and early clinical evaluation of BMS-605339, a potent and orally efficacious tripeptidic acylsulfonamide NS3 protease inhibitor for the treatment of hepatitis C virus infection” (J Med Chem, 2014):
Values belong to the compound of their own block, whether it stands above or below them. The source made the active and inactive calls. The rule behind the calls is not given here.

Legend:
Hepatitis C virus [1] = experiment: Antiviral activity against Hepatitis C virus genotype 1b Con1 after 4 days by cell-based replicon assay; type: functional, organism-based, Hepacivirus hominis; conditions: isolate Con1, 96 h
Hepatitis C virus [2] = experiment: Antiviral activity against Hepatitis C virus genotype 1 infected in human assessed as reduction in plasma viral load administered orally measured after 12 hrs; type: functional, organism-based; conditions: Hepacivirus hominis
Outline: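 HCV genotype 1-infected subjects received single oral doses of 10, 60 or 120 mg. Plasma HCV RNA was followed, and mean log10 reduction in viral load was read 12 h after dosing.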

[3] = Tmax in po dosed human; type: ADME, organism-based; conditions: in vivo
[4] = Ratio of drug level in liver to plasma in Beagle dog at 14 mg/kg, po measured after 24 hrs by LC/MS/MS analysis; type: ADME, organism-based, Canis lupus familiaris; set-up: dose 14 mg/kg, route oral
Outline: (§1)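 Single oral dose (dog 14 mg/kg, rat 15 mg/kg), with liver and plasma sampled 24 h post-dose. Plasma was precipitated with two volumes of ACN containing internal standard and centrifuged. Tissue was weighed and homogenized in 2 volumes of 20% Hanks buffer/80% ACN. LC/MS/MS used a C18 column at 60 °C, ammonium formate/formic acid water–methanol gradient, and SRM detection. LLQ was 5 nM. Ratio is liver over plasma level.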

Liver = experiment: Drug uptake in intraduodenally dosed Sprague-Dawley rat liver measured per gm of tissue over 4 hrs by LC/MS/MS analysis; type: ADME, organism-based; conditions: in vivo, other
Outline: (§2)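 Abbreviated rat screen: surgically prepared rats were dosed intraduodenally. Plasma was sampled over 4 h, and liver was collected at the 4 h end point. Plasma was precipitated with two volumes of ACN plus internal standard. Liver was weighed and homogenized in 2 volumes of 20% Hanks buffered salt solution/80% ACN. Both were quantified by LC/MS/MS.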

[5] = Half life in rat liver microsomes at 3 uM by LC/MS/MS analysis; type: ADME
Outline: (§3)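 Pooled liver microsomes were run in triplicate per species. Each incubation held 3 μM test compound in 0.1 M potassium phosphate pH 7.4 at 37 °C, with 0.9 mg/mL microsomal protein, 0.033 mM MgCl2 and an NADPH-regenerating system. Proteins were precipitated with two volumes of ACN containing internal standard, and supernatants were analysed by LC/MS/MS.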

[6] = Oral bioavailability in Sprague-Dawley rat at 15 mg/kg administered via gavage by LC/MS/MS analysis; type: ADME, organism-based; conditions: in vivo
Homo sapiens [7] = experiment: Cardiovascular toxicity in healthy human assessed as junctional rhythm disturbances at 120 mg, po by electrocardiography; type: organism-based; conditions: in vivo
[8] = Oral bioavailability in Beagle dog by LC/MS/MS analysis; type: ADME, organism-based, Canis lupus familiaris; conditions: in vivo
Homo sapiens [9] = experiment: Cardiovascular toxicity in Hepatitis C virus genotype 1 infected human assessed as junctional rhythm disturbances at 120 mg, po by electrocardiography; type: organism-based; conditions: in vivo
Cytochrome P450 3A4 = Cytochrome P450 3A4 (Homo sapiens, UniProt P08684); experiment: Inhibition of CYP3A4 (unknown origin); type: ADME
Cytochrome P450 3A4, sequence (P08684 whole entry): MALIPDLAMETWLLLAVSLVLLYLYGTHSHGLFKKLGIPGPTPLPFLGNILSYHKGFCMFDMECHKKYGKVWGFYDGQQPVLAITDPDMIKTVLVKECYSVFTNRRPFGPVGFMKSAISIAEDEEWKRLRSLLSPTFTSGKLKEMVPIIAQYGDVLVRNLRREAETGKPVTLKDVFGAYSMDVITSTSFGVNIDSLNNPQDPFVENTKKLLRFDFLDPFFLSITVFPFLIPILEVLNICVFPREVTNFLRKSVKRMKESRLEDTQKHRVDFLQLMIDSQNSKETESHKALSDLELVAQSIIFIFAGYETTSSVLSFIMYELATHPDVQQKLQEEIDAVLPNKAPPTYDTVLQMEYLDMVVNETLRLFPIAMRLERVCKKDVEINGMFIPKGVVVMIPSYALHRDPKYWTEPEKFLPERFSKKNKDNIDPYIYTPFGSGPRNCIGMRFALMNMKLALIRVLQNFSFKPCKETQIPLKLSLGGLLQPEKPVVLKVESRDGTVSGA

[10] = tested on: Canine parainfluenza virus; experiment: Antiviral activity against Canine parainfluenza virus; type: functional
Homo sapiens [11] = experiment: Cardiovascular toxicity in healthy human assessed as mild bradycardia at 120 mg, po by electrocardiography; type: organism-based; conditions: in vivo
Homo sapiens [12] = experiment: Cardiovascular toxicity in healthy human assessed as PR-interval prolongation at 120 mg, po by electrocardiography; type: organism-based; conditions: in vivo
[13] = Terminal half life in po dosed human; type: ADME, organism-based; conditions: in vivo, read-out: beta t1/2 (converted)
Homo sapiens [14] = experiment: Cardiovascular toxicity in Hepatitis C virus genotype 1 infected human assessed as mild bradycardia at 120 mg, po by electrocardiography; type: organism-based; conditions: in vivo
[15] = Cytotoxicity against human HuH7 cells; type: cell-based; conditions: Huh-7 cells
Homo sapiens [16] = experiment: Cardiovascular toxicity in Hepatitis C virus genotype 1 infected human assessed as PR-interval prolongation at 120 mg, po by electrocardiography; type: organism-based; conditions: in vivo
[17] = Drug uptake into dog hepatocytes by silicone oil layer method; type: ADME, cell-based, Canis lupus familiaris, Hepatocyte
Hepatitis C virus [18] = experiment: Antiviral activity against Hepatitis C virus genotype 1a H77 assessed as inhibition of HCV replicon-encoded Renilla luciferase reporter activity after 4 days by cell-based HCV replicon assay; type: functional, organism-based, Hepacivirus hominis; conditions: genotype 1a H77, 96 h
[19] = AUC in Sprague-Dawley rat at 15 mg/kg, po administered via gavage by LC/MS/MS analysis; type: ADME, organism-based; set-up: dose 15 mg/kg, route oral; conditions: plasma
[20] = Drug uptake into Sprague-Dawley rat hepatocytes by silicone oil layer method; type: ADME, cell-based, Hepatocyte
[21] = Ratio of drug level in liver to plasma in Sprague-Dawley rat at 15 mg/kg, po administered via gavage measured after 24 hrs by LC/MS/MS analysis; type: ADME, organism-based; set-up: dose 15 mg/kg, route oral; outline: as §1
[22] = Apparent terminal half life in Sprague-Dawley rat at 5 mg/kg, iv by LC/MS/MS analysis; type: ADME, organism-based; set-up: dose 5 mg/kg, route intravenous; conditions: in vivo, read-out: betat1/2(app) (converted)
[23] = tested on: Bovine viral diarrhea virus 1; experiment: Antiviral activity against Bovine viral diarrhea virus; type: functional, organism-based
[24] = Oral bioavailability in cynomolgus monkey at 3 mg/kg administered via gavage by LC/MS/MS analysis; type: ADME, organism-based, Macaca fascicularis; conditions: in vivo
[25] = AUC in intraduodenally dosed Sprague-Dawley rat plasma measured over 4 hrs by LC/MS/MS analysis; type: ADME, organism-based; set-up: time < 4 hr, route intraduodenal; conditions: Sprague-Dawley, plasma; outline: as §2
[26] = Drug uptake into human hepatocytes by silicone oil layer method; type: ADME, cell-based, Hepatocyte
[27] = tested on: Human immunodeficiency virus; experiment: Antiviral activity against Human immunodeficiency virus; type: functional, organism-based
[28] = Genotoxicity in micronucleus (unknown origin)
Salmonella typhimurium = experiment: Mutagenicity in Salmonella typhimurium by Ames test; type: toxicity, organism-based; conditions: salmonella enterica subsp. enterica serovar typhimurium
[29] = Binding affinity to P-glycoprotein (unknown origin); type: ADME; conditions: human
[30] = Inhibition of Hepatitis C virus genotype 1a H77 recombinant NS3/4A protease expressed in Escherichia coli BL21 (DE3) cell using Ac-Asp-Glu-Asp(EDANS)-Glu-Glu-Abu[C(O)-O]-Ala-Ser-Lys(DABCYL)-NH2 as substrate by FRET assay; set-up: species or system Hepatitis C virus (isolate H77)
[31] = Whole body plasma clearance in Sprague-Dawley rat at 5 mg/kg, iv by LC/MS/MS analysis; type: ADME, organism-based; set-up: dose 5 mg/kg, route intravenous
[32] = Half life in dog liver microsomes at 3 uM by LC/MS/MS analysis; type: ADME, Canis lupus familiaris; outline: as §3
[33] = Whole body plasma clearance in Beagle dog at 3 mg/kg, iv by LC/MS/MS analysis; type: ADME, organism-based, Canis lupus familiaris; set-up: dose 3 mg/kg, route intravenous
[34] = Plasma concentration in Sprague-Dawley rat at 20 mg/kg, po administered via gavage measured after 4 hrs by LC/MS/MS analysis; type: ADME, organism-based; set-up: dose 20 mg/kg, route oral
[35] = AUC in Sprague-Dawley rat at 20 mg/kg, po administered via gavage by LC/MS/MS analysis; type: ADME, organism-based; set-up: dose 20 mg/kg, route oral; conditions: plasma
[36] = Drug uptake in Sprague-Dawley rat liver at 20 mg/kg, po administered via gavage measured after 8 hrs by LC/MS/MS analysis; type: ADME, organism-based; set-up: dose 20 mg/kg, route oral; conditions: read-out: Drug uptake
[37] = Drug uptake in Sprague-Dawley rat liver at 20 mg/kg, po administered via gavage measured after 4 hrs by LC/MS/MS analysis; type: ADME, organism-based; set-up: dose 20 mg/kg, route oral; conditions: read-out: Drug uptake
[38] = Plasma concentration in Sprague-Dawley rat at 20 mg/kg, po administered via gavage measured after 8 hrs by LC/MS/MS analysis; type: ADME, organism-based; set-up: dose 20 mg/kg, route oral
[39] = Apparent terminal half life in Beagle dog at 3 mg/kg, iv by LC/MS/MS analysis; type: ADME, organism-based, Canis lupus familiaris; set-up: dose 3 mg/kg, route intravenous; conditions: in vivo, read-out: betat1/2(app) (converted)
[40] = AUC in Beagle dog at 3 mg/kg by LC/MS/MS analysis; type: ADME, organism-based, Canis lupus familiaris; set-up: dose 3 mg/kg; conditions: plasma

SMILES: CC[C@@H]1C[C@]1(NC(=O)[C@@H]1C[C@@H](Oc2nccc3cc(OC)ccc23)CN1C(=O)[C@@H](NC(=O)OC(C)(C)C)C(C)(C)C)C(=O)NS(=O)(=O)C1CC1
- EC50 (Hepatitis C virus [1]): 22 nM
- bioavailability [6]: 4%
- IC50 [30]: 6 nM
- CC50 [15]: > 100000 nM
- clearance [31]: 17 mL/min/kg
- AUC [19]: 0.58 µM·h
- half-life [22]: 4.2 h

SMILES: C=C[C@@H]1C[C@]1(NC(=O)[C@@H]1C[C@@H](Oc2nccc3cc(N4CCOCC4)ccc23)CN1C(=O)[C@@H](NC(=O)OC(C)(C)C)C(C)(C)C)C(=O)NS(=O)(=O)C1CC1
- EC50 (Hepatitis C virus [1]): 26 nM
- Drug uptake (Liver): 1018 ng
- IC50 [30]: 3 nM
- CC50 [15]: > 100000 nM
- AUC at 4 h [25]: 0.46 µM·h

SMILES: C=C[C@@H]1C[C@]1(NC(=O)[C@@H]1C[C@@H](Oc2cc(-c3ccccc3)nc3cc(OC)ccc23)CN1C(=O)[C@@H](NC(=O)OC(C)(C)C)C(C)(C)C)C(=O)NS(=O)(=O)C1CC1
- EC50 (Hepatitis C virus [1]): 4 nM
- half-life at 3 µM [32]: 2.83 h
- clearance [33]: 16 mL/min/kg
- Drug uptake (Liver): 7850 ng
- concentration at 4 h [34]: 580 nM
- AUC [35]: 0.73 µM·h
- IC50 [30]: 1 nM
- concentration at 8 h [36]: 600 nM
- concentration at 4 h [37]: 5800 nM
- clearance [31]: 55 mL/min/kg
- AUC [19]: 0.577 µM·h
- half-life [22]: 1 h
- AUC at 4 h [25]: 0.077 µM·h
- concentration at 8 h [38]: 4 nM
- half-life [39]: 0.6 h
- AUC [40]: 2 µM·h

The next lines start with results.

- EC50 (Hepatitis C virus [1]): 2.8 nM
- Tmax [3]: 1.5 h
- Kp at 24 h [4]: 75
- Drug uptake (Liver): 64710 ng
- half-life at 3 µM [5]: > 1 h
- bioavailability [6]: 18%
- bioavailability [8]: 51%
- IC50 (Cytochrome P450 3A4): 2000 nM
- half-life [13]: 4 h
- Km [17]: 1.4 µM
- EC50 (Hepatitis C virus [18]): 8.3 nM
- AUC [19]: 14.1 µM·h
- Km [20]: 1.4 µM
- Kp at 24 h [21]: 136
- half-life [22]: 4.4 h
- bioavailability [24]: < 1%
- AUC at 4 h [25]: 10.4 µM·h
- Km [26]: 1.4 µM
- Activity [29]: Active
SMILES: C=C[C@@H]1C[C@]1(NC(=O)[C@@H]1C[C@@H](Oc2nccc3cc(OC)ccc23)CN1C(=O)[C@@H](NC(=O)OC(C)(C)C)C(C)(C)C)C(=O)NS(=O)(=O)C1CC1
- Activity (Hepatitis C virus [2]): Dose-dependent effect
- Activity (Homo sapiens [7]): Toxic
- Activity (Homo sapiens [9]): Toxic
- Activity [10]: inactive
- Activity (Homo sapiens [11]): Toxic
- Activity (Homo sapiens [12]): Toxic
- Activity (Homo sapiens [14]): Toxic
- CC50 [15]: > 100000 nM
- Activity (Homo sapiens [16]): Toxic
- Activity [23]: inactive
- Activity [27]: inactive
- Activity [28]: Non-toxic
- Activity (Salmonella typhimurium): Non-toxic

- EC50 (Hepatitis C virus [1]): 25 nM
- Drug uptake (Liver): 36160 ng
- bioavailability [6]: 6%
- IC50 [30]: 1 nM
- clearance [31]: 7 mL/min/kg
- AUC [19]: 2.08 µM·h
- half-life [22]: 6.6 h
- AUC at 4 h [25]: 5.5 µM·h
SMILES: C=C[C@@H]1C[C@]1(NC(=O)[C@@H]1C[C@@H](Oc2nccc3c(Cl)cccc23)CN1C(=O)[C@@H](NC(=O)OC(C)(C)C)C(C)(C)C)C(=O)NS(=O)(=O)C1CC1
- CC50 [15]: 38000 nM

- EC50 (Hepatitis C virus [1]): 25 nM
- Drug uptake (Liver): 51260 ng
- bioavailability [6]: 9%
- IC50 [30]: 1 nM
- clearance [31]: 6 mL/min/kg
- AUC [19]: 3.74 µM·h
- half-life [22]: 2.2 h
- AUC at 4 h [25]: 2.36 µM·h
SMILES: C=C[C@@H]1C[C@]1(NC(=O)[C@@H]1C[C@@H](Oc2nccc3c(OC)cccc23)CN1C(=O)[C@@H](NC(=O)OC(C)(C)C)C(C)(C)C)C(=O)NS(=O)(=O)C1CC1
- CC50 [15]: > 100000 nM
